# ChEMBL document CHEMBL1641462, “Synthesis and in vivo evaluation of ¹⁸F-fluoroethyl GF120918 and XR9576 as positron emission tomography probes for assessing the function of drug efflux transporters” (Bioorg Med Chem, 2011)
# Assays:
# Kidney [1] = experiment: Biodistribution in FVB mouse kidney assessed per gram of tissue at 1 to 4.8 MBq, iv after 5 mins; assay type: ADME, organism-based; conditions: in vivo
# Method in brief: (§1)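 Male FVB mice (8–10 weeks, 25–29 g) received tracer iv (1.0–4.8 MBq, 7.1–34 pmol). Killed by cervical dislocation at 5, 15, 30, 60 or 90 min. Blood taken by heart puncture; tissues dissected, weighed and gamma-counted. Activity decay-corrected to injection time and given as %ID/g; mean ± SD, n = 4 per time point.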
# Liver = experiment: Biodistribution in FVB mouse liver assessed per gram of tissue at 1 to 4.8 MBq, iv after 60 mins; assay type: ADME, organism-based; conditions: in vivo, 1 h; method in brief: as §1
# [2] = Biodistribution in FVB mouse small intestine assessed per gram of tissue at 1 to 4.8 MBq, iv after 5 mins; assay type: ADME, organism-based; conditions: in vivo
# Method in brief: (§2)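 Male FVB mice (8–10 weeks, 25–29 g) given tracer 1.0–4.8 MBq/7.1–34 pmol iv; killed by cervical dislocation at set times (n = 4 per group). Blood by heart puncture; tissues dissected, weighed and gamma counted. Radioactivity decay-corrected to injection time, expressed as %ID/g, mean ± SD.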
# Brain [3] = experiment: AUC (0 to 60 mins) in wild type mouse brain at 2.8 to 5.6 MBq, iv co-administered with GF120918; assay type: ADME, organism-based; conditions: in vivo
# Method in brief: (§3)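 Small-animal PET in male wild-type and knockout mice under isoflurane (1.0–1.5%), prone on the scanner bed. Tracer (2.8–5.6 MBq, 20–40 pmol) given iv, with or without co-injected GF120918 at 5 mg/kg. Dynamic 60-min list-mode scan. Decay-corrected SUV read from ROIs on brain, and on the ventricular cavity for blood. AUC taken over 0–60 min in SUV·min; n = 4 per group.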
# Brain [4] = experiment: Ratio of AUC (0 to 60 mins) in P-gp/BCRP knockout mouse brain to AUC (0 to 60 mins) in wild type mouse brain at 2.8 to 5.6 MBq, iv; assay type: ADME, organism-based; conditions: in vivo
# Heart [5] = experiment: Biodistribution in FVB mouse heart assessed per gram of tissue at 1 to 4.8 MBq, iv after 30 mins; assay type: ADME, organism-based; conditions: in vivo, 0.5 h; method in brief: as §1
# Blood [6] = experiment: Biodistribution in FVB mouse blood assessed per gram of tissue at 1 to 4.8 MBq, iv after 90 mins; assay type: ADME, organism-based; conditions: in vivo, 1.5 h; method in brief: as §1
# Brain [7] = experiment: Biodistribution in FVB mouse brain assessed per gram of tissue at 1 to 4.8 MBq, iv after 15 mins; assay type: ADME, organism-based; conditions: in vivo, 0.25 h; method in brief: as §1
# Spleen [8] = experiment: Biodistribution in FVB mouse spleen assessed per gram of tissue at 1 to 4.8 MBq, iv after 5 mins; assay type: ADME, organism-based; conditions: in vivo; method in brief: as §2
# Kidney [9] = experiment: Biodistribution in FVB mouse kidney assessed per gram of tissue at 1 to 4.8 MBq, iv after 60 mins; assay type: ADME, organism-based; conditions: in vivo, 1 h; method in brief: as §1
# Muscle tissue [10] = experiment: Biodistribution in FVB mouse muscle assessed per gram of tissue at 1 to 4.8 MBq, iv after 5 mins; assay type: ADME, organism-based; conditions: in vivo; method in brief: as §1
# Brain [11] = experiment: Biodistribution in FVB mouse brain assessed per gram of tissue at 1 to 4.8 MBq, iv after 30 mins; assay type: ADME, organism-based; conditions: in vivo, 0.5 h; method in brief: as §1
# Brain [12] = experiment: AUC (0 to 60 mins) in BCRP knockout mouse brain at 2.8 to 5.6 MBq, iv; assay type: ADME, organism-based; conditions: in vivo; method in brief: as §3
# [13] = Biodistribution in FVB mouse small intestine assessed per gram of tissue at 1 to 4.8 MBq, iv after 60 mins; assay type: ADME, organism-based; conditions: in vivo, 1 h; method in brief: as §2
# Spleen [14] = experiment: Biodistribution in FVB mouse spleen assessed per gram of tissue at 1 to 4.8 MBq, iv after 15 mins; assay type: ADME, organism-based; conditions: in vivo, 0.25 h; method in brief: as §2
# Heart [15] = experiment: Biodistribution in FVB mouse heart assessed per gram of tissue at 1 to 4.8 MBq, iv after 90 mins; assay type: ADME, organism-based; conditions: in vivo, 1.5 h; method in brief: as §1
# Blood [16] = experiment: AUC (0 to 60 mins) in BCRP knockout mouse blood at 2.8 to 5.6 MBq, iv; assay type: ADME, tissue-based; method in brief: as §3
# Brain [17] = experiment: Biodistribution in FVB mouse brain assessed per gram of tissue at 1 to 4.8 MBq, iv after 60 mins; assay type: ADME, organism-based; conditions: in vivo, 1 h; method in brief: as §1
# Spleen [18] = experiment: Biodistribution in FVB mouse spleen assessed per gram of tissue at 1 to 4.8 MBq, iv after 60 mins; assay type: ADME, organism-based; conditions: in vivo, 1 h; method in brief: as §2
# Pancreas [19] = experiment: Biodistribution in FVB mouse pancreas assessed per gram of tissue at 1 to 4.8 MBq, iv after 5 mins; assay type: ADME, organism-based; conditions: in vivo; method in brief: as §2
# Bone [20] = experiment: Biodistribution in FVB mouse bone assessed per gram of tissue at 1 to 4.8 MBq, iv after 60 mins; assay type: ADME, organism-based, Bone element; conditions: in vivo, 1 h; method in brief: as §1
# Blood [21] = experiment: Biodistribution in FVB mouse blood assessed per gram of tissue at 1 to 4.8 MBq, iv after 15 mins; assay type: ADME, organism-based; conditions: in vivo, 0.25 h; method in brief: as §1
# Lung [22] = experiment: Biodistribution in FVB mouse lung assessed per gram of tissue at 1 to 4.8 MBq, iv after 15 mins; assay type: ADME, organism-based; conditions: in vivo, 0.25 h; method in brief: as §1
# Brain [23] = experiment: Biodistribution in P-gp knockout mouse brain at 3.3 to 4.9 MBq, iv after up to 60 mins; assay type: ADME, organism-based; conditions: in vivo, 1 h
# Muscle tissue [24] = experiment: Biodistribution in FVB mouse muscle assessed per gram of tissue at 1 to 4.8 MBq, iv after 15 mins; assay type: ADME, organism-based; conditions: in vivo, 0.25 h; method in brief: as §1
# Blood [25] = experiment: Biodistribution in FVB mouse blood assessed per gram of tissue at 1 to 4.8 MBq, iv after 5 mins; assay type: ADME, organism-based; conditions: in vivo; method in brief: as §1
# Pancreas [26] = experiment: Biodistribution in FVB mouse pancreas assessed per gram of tissue at 1 to 4.8 MBq, iv after 60 mins; assay type: ADME, organism-based; conditions: in vivo, 1 h; method in brief: as §2
# Lung [27] = experiment: Biodistribution in FVB mouse lung assessed per gram of tissue at 1 to 4.8 MBq, iv after 60 mins; assay type: ADME, organism-based; conditions: in vivo, 1 h; method in brief: as §1
# [28] = Biodistribution in FVB mouse small intestine assessed per gram of tissue at 1 to 4.8 MBq, iv after 90 mins; assay type: ADME, organism-based; conditions: in vivo, 1.5 h; method in brief: as §2
# Bone [29] = experiment: Biodistribution in FVB mouse bone assessed per gram of tissue at 1 to 4.8 MBq, iv after 5 mins; assay type: ADME, organism-based, Bone element; conditions: in vivo; method in brief: as §1
# Brain [30] = experiment: Biodistribution in BCRP knockout mouse brain at 3.3 to 4.9 MBq, iv after up to 60 mins; assay type: ADME, organism-based; conditions: in vivo, 1 h
# Muscle tissue [31] = experiment: Biodistribution in FVB mouse muscle assessed per gram of tissue at 1 to 4.8 MBq, iv after 30 mins; assay type: ADME, organism-based; conditions: in vivo, 0.5 h; method in brief: as §1
# Brain [32] = experiment: Metabolic stability in FVB mouse brain assessed as recovery of radioactivity at 1 to 4.8 MBq, iv by HPLC analysis; assay type: ADME, organism-based; conditions: in vivo
# Method in brief: (§4)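 Brain homogenate or plasma from tracer plus GF120918 (5 mg/kg) co-injected FVB mice deproteinized with equal volume ice-cold acetonitrile; radioactivity in supernatant, precipitate and HPLC waste gamma counted to give recovery, mean ± SD (n = 7).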
# Bone [33] = experiment: Biodistribution in FVB mouse bone assessed per gram of tissue at 1 to 4.8 MBq, iv after 90 mins; assay type: ADME, organism-based, Bone element; conditions: in vivo, 1.5 h; method in brief: as §1
# Pancreas [34] = experiment: Biodistribution in FVB mouse pancreas assessed per gram of tissue at 1 to 4.8 MBq, iv after 30 mins; assay type: ADME, organism-based; conditions: in vivo, 0.5 h; method in brief: as §2
# Plasma = experiment: Metabolic stability in FVB mouse plasma assessed as recovery of radioactivity at 1 to 4.8 MBq, iv by HPLC analysis; assay type: ADME, organism-based; conditions: in vivo; method in brief: as §4
SMILES,Drug uptake (Kidney [1]),Drug uptake (Liver),Drug uptake [2],AUC (Brain [3]),Ratio AUC (Brain [4]),Drug uptake (Heart [5]),Drug uptake (Blood [6]),Drug uptake (Brain [7]),Drug uptake (Spleen [8]),Drug uptake (Kidney [9]),Drug uptake (Muscle tissue [10]),Drug uptake (Brain [11]),SUV (Brain [12]),Drug uptake [13],Drug uptake (Spleen [14]),Drug uptake (Heart [15]),AUC (Blood [16]),Drug uptake (Brain [17]),Drug uptake (Spleen [18]),Drug uptake (Pancreas [19]),other results
COc1cc(NC(=O)c2cnc3ccccc3c2)c(C(=O)Nc2ccc(CCN3CCc4cc(OC)c(OCC[18F])cc4C3)cc2)cc1OC,18 % ID/g,25.4 % ID/g,5.67 % ID/g,28.1 SUV·min,8.3,2.86 % ID/g,0.57 % ID/g,0.11 % ID/g,5.12 % ID/g,11.29 % ID/g,2.23 % ID/g,0.11 % ID/g,6.5,22.42 % ID/g,6.73 % ID/g,1.74 % ID/g,42.2 SUV·min,0.1 % ID/g,7.18 % ID/g,6.05 % ID/g,Drug uptake (Bone [20]): 1.62 % ID/g; Drug uptake (Blood [21]): 0.88 % ID/g; Drug uptake (Lung [22]): 20.55 % ID/g; Activity (Brain [23]): Active; Drug uptake (Muscle tissue [24]): 1.61 % ID/g; Drug uptake (Blood [25]): 1.39 % ID/g; Drug uptake (Pancreas [26]): 12.45 % ID/g; Drug uptake (Lung [27]): 16.06 % ID/g; Drug uptake [28]: 24.45 % ID/g; Drug uptake (Bone [29]): 2.17 % ID/g; Activity (Brain [30]): Active; Drug uptake (Muscle tissue [31]): 1.04 % ID/g; Stability (Brain [32]): 92.5%; Drug uptake (Bone [33]): 1.45 % ID/g; Drug uptake (Pancreas [34]): 8.56 % ID/g; Stability (Plasma): 95.3%
COc1cc2c(cc1OC)CN(CCc1ccc(NC(=O)c3cccc4c(=O)c5cccc(OCC[18F])c5[nH]c34)cc1)CC2,20.65 % ID/g,11.6 % ID/g,4.51 % ID/g,30.2 SUV·min,9,1.38 % ID/g,0.36 % ID/g,0.16 % ID/g,4.76 % ID/g,23.44 % ID/g,1.75 % ID/g,0.14 % ID/g,5,12.48 % ID/g,5.34 % ID/g,0.85 % ID/g,25.3 SUV·min,0.17 % ID/g,5.74 % ID/g,6.12 % ID/g,Drug uptake (Bone [20]): 1.43 % ID/g; Drug uptake (Blood [21]): 0.72 % ID/g; Drug uptake (Lung [22]): 13.32 % ID/g; Activity (Brain [23]): Active; Drug uptake (Muscle tissue [24]): 1.18 % ID/g; Drug uptake (Blood [25]): 1.39 % ID/g; Drug uptake (Pancreas [26]): 15.14 % ID/g; Drug uptake (Lung [27]): 6.16 % ID/g; Drug uptake [28]: 17.15 % ID/g; Drug uptake (Bone [29]): 1.99 % ID/g; Activity (Brain [30]): Active; Drug uptake (Muscle tissue [31]): 0.62 % ID/g; Stability (Brain [32]): 91.4%; Drug uptake (Bone [33]): 1.3 % ID/g; Drug uptake (Pancreas [34]): 11.15 % ID/g; Stability (Plasma): 94.1%
